# Laboratory results as given in publication PMC10979060 (Heliyon, 2024).
# Read-outs that look alike come from different tables or passages of the source. No end group written: not given here.
# Assays:
# ACE [1] = details: cited from earlier work
# ACE [2] = test: ACE-inhibitory kinetics; type: biochemical
# Outline: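 Reciprocal velocity was plotted against reciprocal HHL concentration (Lineweaver–Burk). Vmax came from the Y-axis intercept and Km from the X-axis intercept. The inhibition mode was assigned from the plot pattern. Runs were in triplicate.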
substance,measurement,setting,value
MEGAQEAQGD,IC50,"ACE [1]; peptide from sea cucumber, ref [38]",4.5 µM
Tyr-Arg-Pro-Tyr,IC50,"ACE [1]; peptide from bonito, ref [37]",320 µM
Val-Lys-Pro,IC50,"ACE [1]; peptide from freshwater clam, ref [39]",3.7 µM
KKCHFWPFPW [KKCHFWPFPW],inhibition mode,"ACE [2]; Lineweaver–Burk, HHL 0.5, 1, 2 mM, peptide 0, 17.63, 35.26, 70.52, 105.78, 141.04, 176.3 μM, triplicate",competitive inhibition
same,Km values,"ACE [2]; Lineweaver–Burk, HHL 0.5, 1, 2 mM, peptide added vs control, triplicate",higher than that of the control
same,"inhibitor class (substrate-type, prodrug-type or true inhibitor)",ACE [2]; according to the Lineweaver–Burk plot,true inhibitor
